A selection: hits, their analogues and other compounds. The true share with any hit is near 0.63%.
TRPML3 agonist: activates the human TRPML3 channel. Q8TDD5. HEK293 TRPML3-YFP, Fluo-8 calcium fluorescence; 100% = the carbachol control signal. activation, % at 3 µM. actives 0.29% (n = 220,000). AID 1448;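 active = activation above its plate's cutoff, the mean activation of the plate's test wells plus 3 SD, cut at about 12% in these data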;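 also: 0% = DMSO only wells and 100% = carbachol wells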
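Material: TRPML3-YFP stable HEK293 cells | Dosing: One concentration, 3 µM nominal, 0.3% DMSO | Timing: 125 s total fluorescence read per well | Technique: Fluo-8 calcium dye fluorescence, ex 470-495, em 515-575 nm | Measure: Percent activation from peak-to-basal fluorescence ratio, scaled between DMSO and carbachol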
zfTRPN1 agonist: activates the zebrafish TRPN1 channel | HEK293 zebrafish TRPN1-YFP, Fluo-8 calcium fluorescence; 100% = response to 87 µM carbachol | activation, % at 3 µM | actives 0.18% (n = 220,000) | AID 1424;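 active = activation above its plate's cutoff, the mean activation of test wells on that plate plus 3 SD, cut at about 19% in these data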;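 also: 0% = DMSO alone and 100% = 87 µM carbachol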
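Assay system: Zebrafish TRPN1-YFP in HEK293 cells | Incubation: Dye loading 1 h at 37 °C, then 30 min room temperature | Measured by: Kinetic Fluo-8 fluorescence, ex 470-495, em 515-575 nm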
IDE inh: cellular human IDE inhibition; HEK cells, FAbetaB cleavage, fluorescence polarization; inhibition, % at 5.59 µM; actives 0.41% (n = 320,000);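 active = percent inhibition above the average of all tested compounds plus 3 SD, set per screening campaign, cut at about 16% in these data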;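 also: IDE supplied by intact live HEK cells; FP after avidin binding of uncleaved biotin substrate so inhibition keeps polarization high; 0% = DMSO wells and 100% = 60 µM reference IDE inhibitor Ii1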
Target sequence (P14735 whole entry, looked up): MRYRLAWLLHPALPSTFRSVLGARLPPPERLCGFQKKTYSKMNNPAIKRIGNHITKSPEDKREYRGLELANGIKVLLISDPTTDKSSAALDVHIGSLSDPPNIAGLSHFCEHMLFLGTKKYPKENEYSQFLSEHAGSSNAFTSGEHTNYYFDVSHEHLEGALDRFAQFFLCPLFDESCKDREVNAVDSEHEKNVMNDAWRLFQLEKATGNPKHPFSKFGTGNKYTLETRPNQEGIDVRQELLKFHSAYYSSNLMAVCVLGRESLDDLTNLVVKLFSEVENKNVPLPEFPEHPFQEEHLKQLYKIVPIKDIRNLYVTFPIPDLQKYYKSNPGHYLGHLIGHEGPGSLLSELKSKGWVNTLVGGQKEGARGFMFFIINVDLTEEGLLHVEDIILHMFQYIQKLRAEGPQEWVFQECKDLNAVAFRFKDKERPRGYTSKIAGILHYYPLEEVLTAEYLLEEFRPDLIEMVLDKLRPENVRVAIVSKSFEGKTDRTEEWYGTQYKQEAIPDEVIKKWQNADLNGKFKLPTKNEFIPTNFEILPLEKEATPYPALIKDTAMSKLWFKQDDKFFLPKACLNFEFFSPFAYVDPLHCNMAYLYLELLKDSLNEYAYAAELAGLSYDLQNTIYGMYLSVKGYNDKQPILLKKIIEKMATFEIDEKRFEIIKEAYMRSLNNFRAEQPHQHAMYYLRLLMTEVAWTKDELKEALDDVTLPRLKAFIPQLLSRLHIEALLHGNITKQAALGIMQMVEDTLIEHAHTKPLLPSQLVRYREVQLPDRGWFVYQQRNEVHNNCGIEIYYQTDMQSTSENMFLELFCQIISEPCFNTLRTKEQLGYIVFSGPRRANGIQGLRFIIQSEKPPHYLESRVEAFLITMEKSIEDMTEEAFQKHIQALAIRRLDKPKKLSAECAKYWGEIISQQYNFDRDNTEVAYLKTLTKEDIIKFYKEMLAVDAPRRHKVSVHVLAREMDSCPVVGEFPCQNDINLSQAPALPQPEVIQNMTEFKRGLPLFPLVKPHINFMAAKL
IDE cell activ: IDE (human) activation, cell-based | P14735 | actives 0.073% (n = 340,000) | activation, % at 5.96 µM | HEK cells, FAbeta-B cleavage, fluorescence polarization; 0% vehicle, 100% cell-free pure enzyme wells | AID 493087;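 active = activation above the mean of all tested compounds plus 3 SD, set per screening campaign, cut at about 17% in these data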
IDE cell inh cf: confirmation of human insulin-degrading enzyme inhibitors in cells. actives 51% (n = 1,200). HEK cells, FAbetaB cleavage, fluorescence polarization. AID 435028. inhibition, % at 5.59 µM. shares compounds with IDE inh;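 active = mean inhibition across triplicate wells above the cutoff set by the earlier primary insulin-degrading enzyme screen, cut at about 16% in these data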;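 also: 0% = DMSO wells and 100% = 60 µM reference IDE inhibitor Ii1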
HEK293 tox: HEK cell cytotoxicity, counter-screen for IDE inhibitors. shares compounds with IDE inh. HEK293 cytotoxicity, ATP luminescence. inhibition, % at 5.59 µM. actives 28% (n = 1,200). AID 449730; in the data active = inhibition above about 22%;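 also: 0% = vehicle wells and 100% = reference cytotoxic drug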
FP fluor counter: counter-screen for IDE inhibitors: fluorescent artifacts. shares compounds with IDE inh. FP counterscreen for fluorescent artifacts, IDE probe project. IC50, µM. 30 tested, under 10 active. AID 588718; call rule not given here
The depositor's hits bear a star; nt = no result given.

SMILES	TRPML3 agonist	zfTRPN1 agonist	IDE inh	IDE cell activ	IDE cell inh cf	HEK293 tox	others
CCOC(=O)/C(=C/C=C1\Sc2cc(OCC)c(OCC)cc2N1CC)C(C)=O	30*	46*	163*	-128	92*	25*
CN(C)c1ccc(/C=C/C(=O)c2cccc(Br)c2)cc1	92*	163*	107*	-172	110*	26*
CC(=O)C1=C(C)NC(SCSc2ccccc2)=C(C#N)C1c1cccnc1 (configuration not stated)	2	-2	21*	nt	13	13
CCNc1ccc2noc3c2c1C(=O)c1ccccc1-3	3	2	-6	17	nt	nt
COc1ccc(/C=C2\SC(=S)N(NC(=O)c3ccncc3)C2=O)cc1OC	1	-1	8	nt	nt	nt
CN1C2CCC1/C(=C/c1cccn1C)C(=O)/C2=C\c1cccn1C	4	5	44*	-43	72*	19
CC(NC(=O)c1cc([N+](=O)[O-])cc([N+](=O)[O-])c1)c1ccc(-n2ccnc2)cc1 (configuration not stated)	nt	nt	6	4	nt	nt
COc1ccc(/C=C/C(=O)c2ccc3c(c2)OCO3)c(OC)c1	-1	-1	-5	6	nt	nt
O=C1c2ccccc2-c2onc3ccc(NCc4ccco4)c1c23	2	2	20*	-4	91*	27*
Cc1cc(-c2ccc(S(=O)(=O)N3CCCCC3)s2)on1	nt	nt	4	4	nt	nt
O=C(NC1CC(=O)N(c2cccc(F)c2)C1)N1CCN(C(=O)c2ccco2)CC1 (configuration not stated)	nt	nt	2	0	nt	nt
Cn1c(O)c(C=NCC2CCNCC2)c(=O)n(C)c1=O	1	1	nt	nt	nt	nt
N#CC1=C(N)NC(=S)C(C(N)=O)C1c1ccccc1F (configuration not stated)	1	0	27*	-8	11	6
CCN1C(=O)/C(=C/C=C2\N(CC)c3cc(S(=O)(=O)N(C)C)ccc3N2c2ccccc2)SC1=S	6	22*	18*	-37	74*	32*
Cc1ccc2[nH]c3c(NCCCN4CCCC4=O)ncnc3c2c1	0	1	18*	-8	6	7
CC(NC(=O)c1ccc(N(C)C)c([N+](=O)[O-])c1)c1ccc(-n2ccnc2)cc1 (configuration not stated)	nt	nt	19*	-4	8	12
O=C(Nc1cccc(C(F)(F)F)c1)c1csc(-c2ccccc2)n1	nt	nt	nt	nt	nt	nt	FP fluor counter=>55
NC(=O)c1ccccc1Nc1nc(NCCO)nc(N2CCCC2)n1	nt	nt	-1	0	nt	nt
CC(=O)C1CCC2C3CCC4CC(=O)CCC4(C)C3C(C)(O)CC12C (configuration not stated)	nt	nt	nt	-6	nt	nt
CC(C)NC(=O)/C(C#N)=C\c1ccc(N(C)C)o1	3	4	6	-24	nt	nt
O=C1/C(=C\c2ccc(O)cc2)SC(=S)N1Cc1ccccc1	nt	nt	77*	-91	137*	11
CN(C(=O)c1ccc(NC(=O)C2CCN(C(=O)OC(C)(C)C)CC2)cc1)C1CCC1	nt	nt	8	0	nt	nt
COCc1cc(C)nc(SCC(=O)Nc2ccc(N3CCOCC3)cc2)c1C#N	nt	nt	0	5	nt	nt
Cc1c(Cl)cccc1NC(=O)N1CCCN(c2nc(-c3ccccc3)ns2)CC1	4	7	17*	-12	2	51*
Cn1c(=O)c(C(=O)CN2CCCc3ccccc32)c(N)n(Cc2ccccc2)c1=O	2	3	31*	0	17*	22	FP fluor counter=>55
SMILES	TRPML3 agonist	zfTRPN1 agonist	IDE inh	IDE cell activ	IDE cell inh cf	HEK293 tox	others
CC(=O)NC(Cc1c[nH]c2ccccc12)C(=O)N1CCN(S(=O)(=O)c2ccccc2)CC1 (configuration not stated)	nt	nt	-2	3	nt	nt
O=C(Nc1c(C(=O)NCc2ccco2)cnn1-c1ccccc1)c1ccc(F)cc1	0	1	-1	4	nt	nt
Cc1cc(CSc2ccccc2)ccc1NC(=O)c1ccc(CN2CCOCC2)cc1	4	10	25*	-11	9	75*
C=CCN1C(=O)/C(=C/c2ccc(OCC(=O)O)cc2)S/C1=N/c1nccs1	0	-1	2	-1	nt	nt
Cc1ccc(C(=O)NCCCNC(=O)Cc2ccc(Cl)cc2)cn1	nt	nt	1	3	nt	nt
CCN(CC)c1ccc(/C=C(/C#N)C(=O)NCc2ccccc2)o1	14*	9	103*	-104	153*	6
Cc1oc(C)c2c(=O)ccc3c(c12)OC(N)=C(C#N)C3c1ccccc1Cl (configuration not stated)	2	2	30*	-76	26*	14
CCCCN(C(=S)NC(=O)c1cc(OC)c(OC)c(OC)c1)c1c(N)n(Cc2ccccc2)c(=O)[nH]c1=O	-1	1	3	2	nt	nt
Cc1ccc(-c2nc(C(=O)Nc3cccc(C(F)(F)F)c3)cs2)cc1	nt	nt	nt	nt	nt	nt	FP fluor counter=>55
Cc1cc(C)cc(NC2=C(N)C(=O)c3ccccc3C2=O)c1	nt	nt	-3	2	nt	nt
CN(C)CCCN1C(=O)c2cccc3cccc(c23)C1=O	nt	nt	-6	-1	nt	nt
Oc1cc(-n2cccn2)c(O)cc1-n1cccn1	0	-1	36*	-32	7	39*
CS(=O)(=O)Oc1ccc2c(c1)O/C(=C\c1cccnc1)C2=O	1	1	6	-1	nt	nt
Cc1ccc(S(=O)(=O)Nc2ccc3oc(=O)sc3c2)c(C)c1	-1	0	18*	-3	7	4
C=CCNc1ncnc2c1[nH]c1ccccc12	0	6	5	5	nt	nt
Cc1c(C(=O)C(=O)N2CC=C(c3ccccc3)CC2)c2ccccc2n1C	0	1	16*	-2	2	55*
Cc1ccc(S(=O)(=O)N2CCCN(C(=O)c3cc4ccccc4[nH]3)CC2)cc1	nt	nt	16*	-16	5	9
CCOc1ccc(CCNC(=O)c2cc3ccccn3n2)cc1OCC	1	3	-2	5	nt	nt
COCCCN1C2=C(C(=O)CC(C)(C)C2)C(c2ccc(O)c(OC)c2)C2=C1CC(C)(C)CC2=O	nt	nt	-7	8	nt	nt
CCOc1ccc(Br)cc1S(=O)(=O)Nc1ccccc1N1CCOCC1	3	1	10	1	nt	nt
O=C1c2cccc3c(N4CCCCC4)ccc(c23)C(=O)N1c1ccc(O)cc1	12*	20*	75*	-171	72*	14
Cc1cc2nc(-c3ccc(SCC(=O)Nc4ccc(S(=O)(=O)N5CCCC5)cc4)nc3)[nH]c2cc1C	0	-1	17*	-4	4	20
CC(NC(=O)CCc1nnc(-c2ccc(-c3ccccc3)cc2)o1)c1nccs1 (configuration not stated)	1	3	8	-7	nt	nt
CCCCNc1c2c3c(cccc3n(C)c1=O)C(=O)c1ccccc1-2	46*	81*	103*	30*	26*	32*
COc1cc(/C=C/C(=O)c2ccc3c(c2)OCO3)cc(Cl)c1O	nt	nt	160*	-203	88*	12

Compound activity as filed in PubChem BioAssay.
